Measured values published in paper PMC3921891 (European journal of pharmacology, 2010).
Entries after “also recorded” stand apart in the source; their conditions may differ. Where two headings read alike, the source gives them in different places. Marks after values point to notes of the source that are not given here.

Assays:
[1] = tested on: ERK (p42/p44 MAP kinase) in NCI-H1299 cells transfected with NMB receptor; assay: ERK tyrosine phosphorylation, Western blot; type: cell-based, human; details: abstract statement
How it was run: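 Monolayers of NCI-H1299 cells with transfected NMB receptor were held in SIT medium 3 h. Inhibitors or anti-growth-factor antibodies (5 µg/ml) were given for 30 min, then 0.1 µM NMB or BA1 for 2 min. Lysate (20 µg) was run on 4–20% gels and blotted with anti-phospho-ERK, with anti-ERK or anti-tubulin as loading controls. Detection was by ECL with densitometry.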

[2] = tested on: EGF receptor in NCI-H1299 cells; assay: EGF receptor tyrosine phosphorylation, Western blot, NCI-H1299 cells; type: cell-based, human
[3] = tested on: reactive oxygen species in NCI-H1299 cells; assay: Reactive oxygen species; type: cell-based, human; details: for effect on BA1-induced reactive oxygen species / effect on basal reactive oxygen species: PP2 10 µM, GM6001 10 µM; for effect on BA1-induced reactive oxygen species / effect on H2O2-induced reactive oxygen species: NAC (5 mM), data not shown; for % Fluorescence Intensity, inhibitor alone (basal): PP2 10 µM or GM6001 (10 µM); for effect on basal reactive oxygen species: inhibitor alone
[4] = tested on: TGFα release from NCI-H1299 cells; assay: TGFα release, TGFα immunoassay; type: cell-based, human; details: inhibitor pretreatment, NMB 100 nM
[5] = tested on: EGF receptor in NCI-H1299 cells transfected with NMB receptor; type: cell-based, human; details: for effect of PP2 / GM6001 on NMB-induced EGF receptor transactivation: 10 µM inhibitor, densitometry of 3 experiments (Fig. 3B, C)
How it was run: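 NCI-H1299 cells expressing transfected NMB receptor, grown to a monolayer, held in SIT medium 3 h. Inhibitors were added 30 min before stimulation with 0.1 µM NMB or BA1 for 2 min. Cells were lysed. 400 µg protein was immunoprecipitated overnight at 4°C with anti-phosphotyrosine, run on 4–20% SDS-PAGE and blotted with anti-EGF receptor. Alternatively, 20 µg extract was probed with anti-PY1068-EGF receptor. Detection was by ECL with densitometry.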

NCI-H1299 cells [6] = assay: MTT proliferation assay, NCI-H1299; type: cell-based, human
NCI-H1299 cells [7] = assay: Clonogenic assay, NCI-H1299; type: cell-based, human
GRP receptor = details: ref Jensen et al., 2008; Ashwood et al., 1998; cited from earlier work
NMB receptor = details: ref Jensen et al., 2008; Ashwood et al., 1998; cited from earlier work
lung cancer cells = details: in vitro; ref Witta et al., 2006; Ono et al., 2004; Janmaat et al., 2003; cited from earlier work
NSCLC patients = details: particularly a subgroup with EGF receptor mutations; no reference given; cited from earlier work
[8] = Tiron 5 mM, None = 100 ± 7, mean ± S.D. of 6 determinations

Molecule: COc1cc2ncnc(Nc3cccc(Cl)c3)c2cc1OC [AG1478, N-(3-Chlorophenyl)-6,7-dimethoxy-4-quinazolinamine]
- effect on EGF receptor transactivation or ERK tyrosine phosphorylation caused by NMB-like peptides [1]: inhibited
- effect on NMB-induced EGF receptor tyrosine phosphorylation ([2]; AG1478 10 µg/ml, data not shown): inhibited

Molecule: CNC(=O)[C@H](Cc1c[nH]c2ccccc12)NC(=O)[C@@H](CC(=O)NO)CC(C)C [GM6001, (R)-N4-Hydroxy-N1-[(S)-2-(1H–indol-3-yl)-1-methylcarbamoyl-ethyl]-2-isobutyl-succinamide]
- effect on BA1-induced reactive oxygen species [3]: inhibited the increase in reactive oxygen species
- % Fluorescence Intensity, inhibitor alone (basal) [3, 8]: 94 ± 4%
- effect on basal reactive oxygen species ([3]; Tiron 5 mM): had little effect
- effect on NMB-induced TGFα secretion [4]: reversed
- effect of PP2 / GM6001 on NMB-induced EGF receptor transactivation [5]: markedly inhibited
- effect of PP2 / GM6001 on NMB-induced EGF receptor transactivation ([5]; listed as GM60001): reduced significantly

Molecule: OO [H2O2]
- generation of reactive oxygen species ([3]; BA1 0.1 µM, NMB 0.1 µM or H2O2 10 µM): significantly increased
- % Fluorescence Intensity, stimulus alone ([3]; NMB 0.1 µM, H2O2 10 µM or BA1 0.1 µM, 2 hour, None = 100 ± 7, mean ± S.D. of 6 determinations, P < 0.01): 589 ± 60 ^b %

Molecule: CC(=O)N[C@@H](CS)C(=O)O [NAC, N-acetylcysteine]
- effect on BA1-induced reactive oxygen species [3]: reduced
- effect on H2O2-induced reactive oxygen species ([3]; Tiron 5 mM): reduced
- effect of NAC on NMB-induced EGF receptor tyrosine phosphorylation ([5]; 5 mM NAC pretreatment, NMB 0.1 µM, 4 experiments (Fig. 4A, B)): inhibited

Molecule: C[C@@](Cc1c[nH]c2ccccc12)(NC(=O)Nc1ccc([N+](=O)[O-])cc1)C(=O)NCC1(c2ccccn2)CCCCC1 [PD168368]
- effect of 3 µM PD168368 on the gefitinib dose response curve (NCI-H1299 cells [6]; 3 µM PD168368, relative to no additions): shifted to the left
- effect of PD168368 alone on proliferation (NCI-H1299 cells [6]; PD168368 alone, mean of 8 determinations (Fig. 5A)): inhibited the proliferation of NCI-H1299 cells in a dose-dependent manner
- effect of PD168368 on the gefitinib dose-response curve (NCI-H1299 cells [6]; increasing concentrations of PD168368 with gefitinib (Fig. 5A)): progressive shift to the left of the gefitinib dose-response curve
- effect on EGF receptor transactivation or ERK tyrosine phosphorylation caused by NMB-like peptides [1]: inhibited
- effect on colony formation (NCI-H1299 cells [7]; 0.3 µM PD168368, 2 weeks (Fig. 5B2)): had little effect on colony formation
- effect on BA1-induced EGF receptor tyrosine phosphorylation ([5]; 1 µM antagonist, 30 min pretreatment, 100 nM BA1, 4 experiments (Fig. 1D)): significantly reversed
- effect on NMB-induced EGF receptor transactivation ([5]; data not shown): antagonized the ability of NMB to cause EGF receptor transactivation

Molecule: COc1ccc(C2(CNC(=O)[C@](C)(Cc3c[nH]c4ccccc34)NC(=O)Nc3ccc([N+](=O)[O-])cc3)CCCCC2)nc1 [PD176252]
- affinity for GRP receptor (GRP receptor): high affinity
- affinity for NMB receptor (NMB receptor): high affinity

Molecule: COc1cc2ncnc(Nc3ccc(Oc4ccccc4)cc3)c2cc1OC [PP2, 4-(4’-Phenoxyanilino)-6,7-dimethoxyquinzoline,6,7-Dimethoxy-N(4-phenoxyphenyl)-4-quinazolinamine]
- effect on BA1-induced reactive oxygen species [3]: inhibited the increase in reactive oxygen species
- % Fluorescence Intensity, inhibitor alone (basal) [3, 8]: 93 ± 5%
- effect on basal reactive oxygen species ([3]; Tiron 5 mM): had little effect
- effect on NMB-induced TGFα secretion [4]: reversed
- effect of PP2 / GM6001 on NMB-induced EGF receptor transactivation [5]: markedly inhibited; also recorded: reduced significantly

Molecule: O=S(=O)(O)c1cc(O)c(O)c(S(=O)(=O)O)c1 [Tiron]
- effect on NMB-induced reactive oxygen species ([3]; Tiron 5 mM): greatly reduced
- % Fluorescence Intensity, inhibitor + H2O2 ([3]; Tiron 5 mM 30 min prior to H2O2 10 µM, 2 hour, mean ± S.D. of 6 determinations, P < 0.01): 200 ± 14 ^b %
- % Fluorescence Intensity, inhibitor + NMB ([3]; Tiron 5 mM 30 min prior to NMB 0.1 µM, 2 hour, mean ± S.D. of 6 determinations): 92 ± 9%
- % Fluorescence Intensity, inhibitor alone (basal) [3, 8]: 82 ± 11%
- effect on H2O2-induced reactive oxygen species ([3]; Tiron 5 mM): greatly reduced
- effect on basal reactive oxygen species ([3]; Tiron 5 mM): had little effect
- effect of Tiron on NMB-induced EGF receptor transactivation ([5]; 10 mM Tiron (Fig. 4D)): significantly inhibited
- effect of Tiron on NMB-induced EGF receptor transactivation ([5]; 0.1 or 1 mM Tiron (Fig. 4C, D)): had little effect
- effect of Tiron on NMB-induced EGF receptor transactivation, dose dependence ([5]; 0.1 to 10 mM Tiron (Fig. 4C)): inhibited in a dose-dependent manner

Molecule: COc1cc2ncnc(Nc3ccc(F)c(Cl)c3)c2cc1OCCCN1CCOCC1 [gefitinib]
- effect on proliferation at 1 and 3 µg/ml (NCI-H1299 cells [6]; gefitinib 1 and 3 µg/ml): having no effect
- variation of sensitivity of lung cancer cells to gefitinib (lung cancer cells): up to 2700 fold
- NSCLC patients responding (NSCLC patients): 10%
- effect on EGF receptor transactivation or ERK tyrosine phosphorylation caused by NMB-like peptides [1]: inhibited
- effect on colony number and size (NCI-H1299 cells [7]; 1 µg/ml gefitinib, 2 weeks (Fig. 5B3)): slightly reduced colony number and size

Molecule: bombesin
- tyrosine phosphorylation of the 170 kDa EGF receptor ([2]; native NCI-H1299 cells, 0.1 µM (Fig. 1A)): caused tyrosine phosphorylation of the 170 kDa EGF receptor
- increase in EGF receptor tyrosine phosphorylation ([2]; native NCI-H1299 cells, 0.1 µM, 2 min, densitometry analysis of 4 experiments (Fig. 1B)): 1.4 fold
